Measured values as given in ChEMBL document CHEMBL4038284, “Synthesis of novel quinoline-based 4,5-dihydro-1H-pyrazoles as potential anticancer, antifungal, antibacterial and antiprotozoal agents” (Eur J Med Chem, 2017).
Converted amounts (≈) assume the structure as drawn.

How the values were obtained:
[1] = system: Neisseria gonorrhoeae; assay: Antibacterial activity against beta lactamase positive Neisseria gonorrhoeae ATCC 31426 by oxidase test; type: functional
In short: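 Agar dilution MIC on GC agar with 1% isovitalex containing increasing compound concentrations. Plates inoculated with about 1×10^4 CFU (5 µL). MIC is the lowest concentration that inhibited growth, with growth confirmed by oxidase test. Run in duplicate, repeated at least three times.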

[2] = system: Klebsiella pneumoniae; assay: Antibacterial activity against ESBL positive Klebsiella pneumoniae ATCC 700603 after 24 hrs by resazurin dye based microdilution assay; type: functional; conditions: Klebsiella pneumoniae, 700603, 24 h
In short: (§1)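 MIC taken as the lowest concentration giving visible inhibition and/or by resazurin (1 mg/mL). Gentamicin was the control. Run in duplicate, repeated at least three times.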

[3] = system: Leishmania panamensis; assay: Antileshmanial activity against EpiR/GFP fused Leishmania panamensis MHOM/CO/87/UA140 intracellular amastigotes infected in human […] cells after 72 hrs by flow cytometric method; type: functional, cell-based; conditions: MHOM/CO/87/UA140, 72 h
In short: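 PMA-treated U-937 cells (3 × 10^5 cells/mL) infected with stationary-phase GFP L. panamensis promastigotes (15:1), 3 h at 34 °C, then washed. After 24 h, compounds added at 50, 12.5, 3.125 and 0.78 µg/mL for 72 h at 37 °C. EC50 by Probit; triplicate, two experiments.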

[4] = system: Trypanosoma cruzi; assay: Antitrypanosomal activity against Trypanosoma cruzi Tulahuen intracellular amastigote harboring LacZ infected in human U937 cells after 72 hrs by CPRG/Nonidet reagent based spectrophotometric method; type: functional, cell-based; conditions: U-937, 72 h
In short: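 U-937 cells at 2.5 × 10^5 cells/mL in RPMI-1640 with 10% serum and 0.1 µg/mL PMA were infected with β-galactosidase-transfected Tulahuen epimastigotes at 5 parasites per cell. Infected cells were exposed to 50, 12.5, 3.125 and 0.78 µg/mL for 72 h. CPRG (100 uM) and 0.1% Nonidet P-40 were added for 3 h, read at 570 nm. EC50 by Probit. Triplicate, at least two experiments; benznidazole as reference.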

[5] = system: Candida albicans; assay: Growth inhibition of Candida albicans ATCC 10231 at 125 ug/ml incubated for 48 hrs under dark condition by broth microdilution method relative to control; type: functional; conditions: ATCC 10231, 48 h, read-out: GI
In short: (§2)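 CLSI M27-A3 broth microdilution in RPMI-1640, DMSO ≤1%. Inoculum 1-5 × 10^3 CFU/mL. Incubated 48 h at 30 °C, dark. % inhibition = 100 − (OD405 test − sterility control)/(OD405 growth control − sterility control), with growth and sterility control wells. Triplicate.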

[6] = system: Candida albicans; assay: Antifungal activity against Candida albicans ATCC 10231 incubated for 48 hrs under dark condition by broth microdilution method; type: functional; conditions: ATCC 10231, 48 h
In short: (§3)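 CLSI M27-A3 broth microdilution in RPMI-1640, DMSO ≤1%, compounds at 250-0.98 µg/mL final. Inoculum 1-5 × 10^3 CFU/mL. Incubated 48 h at 30 °C in a moist dark chamber, read at OD405. MIC80 and MIC50 taken from % inhibition dose-response curves (mean ± SEM, triplicate). Amphotericin B was the positive control.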

[7] = system: Cryptococcus neoformans; assay: Growth inhibition of Cryptococcus neoformans ATCC 32264 at 250 ug/ml incubated for 48 hrs under dark condition by broth microdilution method relative to control; type: functional; conditions: ATCC 32264, 48 h, read-out: GI; in short: as §2
[8] = system: Cryptococcus neoformans; assay: Growth inhibition of Cryptococcus neoformans ATCC 32264 at 62.5 ug/ml incubated for 48 hrs under dark condition by broth microdilution method relative to control; type: functional; conditions: ATCC 32264, 48 h, read-out: GI; in short: as §2
[9] = system: Escherichia coli; assay: Antibacterial activity against Escherichia coli ATCC 25922 after 24 hrs by resazurin dye based microdilution assay; type: functional; conditions: ATCC 25922, 24 h; in short: as §1
[10] = system: Candida albicans; assay: Growth inhibition of Candida albicans ATCC 10231 at 62.5 ug/ml incubated for 48 hrs under dark condition by broth microdilution method relative to control; type: functional; conditions: ATCC 10231, 48 h, read-out: GI; in short: as §2
[11] = system: Cryptococcus neoformans; assay: Antifungal activity against Cryptococcus neoformans ATCC 32264 incubated for 48 hrs under dark condition by broth microdilution method; type: functional; conditions: ATCC 32264, 48 h; in short: as §3
[12] = system: Cryptococcus neoformans; assay: Growth inhibition of Cryptococcus neoformans ATCC 32264 at 3.4 ug/ml incubated for 48 hrs under dark condition by broth microdilution method relative to control; type: functional; conditions: ATCC 32264, 48 h, read-out: GI
[13] = system: Candida albicans; assay: Growth inhibition of Candida albicans ATCC 10231 at 3.4 ug/ml incubated for 48 hrs under dark condition by broth microdilution method relative to control; type: functional; conditions: ATCC 10231, 48 h, read-out: GI
[14] = system: U-937; assay: Cytotoxicity against human U937 cells after 72 hrs by MTT assay; type: cell-based; conditions: u-937, 72 h
In short: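 Exponentially growing U-937 at 1 × 10^5 cells/mL in RPMI-1640 with 10% FBS were exposed to 200, 50, 12.5 and 3.125 µg/mL for 72 h at 37 °C, 5% CO2. MTT for 3 h, stopped with isopropanol/SDS, formazan read at 570 nm, blank-corrected. LC50 by Probit from % viability against untreated cells. Triplicate, at least two independent experiments.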

[15] = system: Candida albicans; assay: Growth inhibition of Candida albicans ATCC 10231 at 250 ug/ml incubated for 48 hrs under dark condition by broth microdilution method relative to control; type: functional; conditions: ATCC 10231, 48 h, read-out: GI; in short: as §2
[16] = system: Candida albicans; assay: Growth inhibition of Candida albicans ATCC 10231 at 15.62 ug/ml incubated for 48 hrs under dark condition by broth microdilution method relative to control; type: functional; conditions: ATCC 10231, 48 h, read-out: GI; in short: as §2
[17] = system: Candida albicans; assay: Growth inhibition of Candida albicans ATCC 10231 at 7.8 ug/ml incubated for 48 hrs under dark condition by broth microdilution method relative to control; type: functional; conditions: ATCC 10231, 48 h, read-out: GI; in short: as §2
[18] = system: Cryptococcus neoformans; assay: Growth inhibition of Cryptococcus neoformans ATCC 32264 at 15.62 ug/ml incubated for 48 hrs under dark condition by broth microdilution method relative to control; type: functional; conditions: ATCC 32264, 48 h, read-out: GI; in short: as §2
[19] = system: Plasmodium falciparum; assay: Antiplasmodial activity against chloroquine-sensitive Plasmodium falciparum 3D7 assessed as reduction in parasitic LDH activity after 48 hrs by Malstat reagent based […] method; type: functional; conditions: 3D7, 48 h
In short: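 Unsynchronized P. falciparum 3D7 at 0.5% parasitemia and 1% hematocrit in RPMI with 3% Albumax II. Exposed to 100, 25, 6.25 and 1.56 µg/mL for 48 h at 37 °C under 90% N2/5% CO2/5% O2. After three freeze-thaw cycles, LDH measured with Malstat and NBT/PES, 1 h in the dark, read at 650 nm. IC50 by Probit; triplicate, ≥2 experiments.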

[20] = system: Cryptococcus neoformans; assay: Growth inhibition of Cryptococcus neoformans ATCC 32264 at 31.25 ug/ml incubated for 48 hrs under dark condition by broth microdilution method relative to control; type: functional; conditions: ATCC 32264, 48 h, read-out: GI; in short: as §2
[21] = system: Staphylococcus aureus; assay: Antibacterial activity against vancomycin-intermediate Staphylococcus aureus after 24 hrs by resazurin dye based microdilution assay; type: functional; in short: as §1
[22] = system: Candida albicans; assay: Growth inhibition of Candida albicans ATCC 10231 at 31.25 ug/ml incubated for 48 hrs under dark condition by broth microdilution method relative to control; type: functional; conditions: ATCC 10231, 48 h, read-out: GI; in short: as §2
[23] = system: Staphylococcus aureus; assay: Antibacterial activity against methicillin-resistant Staphylococcus aureus ATCC 43300 after 24 hrs by resazurin dye based microdilution assay; type: functional; conditions: ATCC 43300, 24 h
In short: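 Broth microdilution in Mueller Hinton broth, inoculum 5 × 10^5 – 8 × 10^5. Compound stocks diluted in MHB with 5% DMSO and 0.1% Tween 80. Incubation 24 h at 35-37 °C. MIC is the lowest concentration with visible growth inhibition and/or by resazurin (1 mg/mL) read-out. Gentamicin as control. Run in duplicate, replicated at least three times.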

[24] = system: Cryptococcus neoformans; assay: Growth inhibition of Cryptococcus neoformans ATCC 32264 at 125 ug/ml incubated for 48 hrs under dark condition by broth microdilution method relative to control; type: functional; conditions: ATCC 32264, 48 h, read-out: GI; in short: as §2
[25] = system: Klebsiella pneumoniae; assay: Antibacterial activity against carbapenemase positive Klebsiella pneumoniae BAA 1705 after 24 hrs by resazurin dye based microdilution assay; type: functional; conditions: BAA 1705, 24 h; in short: as §1
[26] = system: Cryptococcus neoformans; assay: Growth inhibition of Cryptococcus neoformans ATCC 32264 at 7.8 ug/ml incubated for 48 hrs under dark condition by broth microdilution method relative to control; type: functional; conditions: ATCC 32264, 48 h, read-out: GI; in short: as §2
[27] = system: Pseudomonas aeruginosa; assay: Antibacterial activity against Pseudomonas aeruginosa ATCC 27853 after 24 hrs by resazurin dye based microdilution assay; type: functional; conditions: ATCC 27853, 24 h; in short: as §1
[28] = system: Staphylococcus aureus; assay: Antibacterial activity against methicillin-sensitive Staphylococcus aureus ATCC 25923 after 24 hrs by resazurin dye based microdilution assay; type: functional; conditions: ATCC 25923, 24 h; in short: as §1

SMILES	MIC [1] [µg/mL]	MIC [2] [µg/mL]	EC50 [3] [µg/mL]	EC50 [4] [µg/mL]	inhibition of growth at 125 µg/mL [5] [%]	MIC50 [6] [µg/mL]	MIC80 [6] [µg/mL]	inhibition of growth at 250 µg/mL [7] [%]	inhibition of growth at 62.5 µg/mL [8] [%]	MIC [9] [µg/mL]	inhibition of growth at 62.5 µg/mL [10] [%]	MIC50 [11] [µg/mL]	MIC80 [11] [µg/mL]	inhibition of growth at 3.4 µg/mL [12] [%]	inhibition of growth at 3.4 µg/mL [13] [%]	LC50 [14] [µg/mL]	inhibition of growth at 250 µg/mL [15] [%]	inhibition of growth at 15.62 µg/mL [16] [%]	inhibition of growth at 7.8 µg/mL [17] [%]	inhibition of growth at 15.62 µg/mL [18] [%]	further results
CC(=O)N1N=C(c2ccc(Cl)cc2)CC1c1cccc(Nc2ccnc3cc(Cl)ccc23)c1 (stereo not given)	> 1000	> 1000	5.53 (≈ 11.6 µM)	6.57 (≈ 13.8 µM)	38.8	≥ 250	≥ 250	100	32.2	> 1000	22.5	125 (≈ 263 µM)	250 (≈ 526 µM)	11.1	14.7	17 (≈ 35.8 µM)	40.9	20	19.6	18.7	EC50 [19]: 26.3 µg/mL (≈ 55.4 µM); inhibition of growth at 31.25 µg/mL [20]: 28.1%; MIC [21]: > 1000 µg/mL; inhibition of growth at 31.25 µg/mL [22]: 21.6%; MIC [23]: > 1000 µg/mL; inhibition of growth at 125 µg/mL [24]: 53.4%; MIC [25]: > 1000 µg/mL; inhibition of growth at 7.8 µg/mL [26]: 26.7%; MIC [27]: > 1000 µg/mL; MIC [28]: > 1000 µg/mL
COc1cc(C2=NN(c3cc(Cl)cc(Cl)c3)C(c3cccc(Nc4ccnc5cc(Cl)ccc45)c3)C2)cc(OC)c1OC (stereo not given)	> 1000	> 1000	16.5 (≈ 26 µM)	21.9 (≈ 34.6 µM)	10.6	≥ 250	≥ 250	25.6	3.82	> 1000	5.81	≥ 250	≥ 250	0	0.27	> 200	20.3	2.69	1.1	3.54	EC50 [19]: 10.9 µg/mL (≈ 17.2 µM); inhibition of growth at 31.25 µg/mL [20]: 3.54%; MIC [21]: > 1000 µg/mL; inhibition of growth at 31.25 µg/mL [22]: 5.79%; MIC [23]: > 1000 µg/mL; inhibition of growth at 125 µg/mL [24]: 6.13%; MIC [25]: > 1000 µg/mL; inhibition of growth at 7.8 µg/mL [26]: 3.27%; MIC [27]: > 1000 µg/mL; MIC [28]: > 1000 µg/mL
